According to ChEMBL document CHEMBL4028870, “Controlling Plasma Stability of Hydroxamic Acids: A MedChem Toolbox” (J Med Chem, 2017):

Tests used:
Format in all cases: ADME, cell-free
Plasma [1] = assay: Stability in rat plasma at 10 uM up to 360 mins in presence of EDTA by LC-MS/MS analysis; conditions: 6 h
Method in brief: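 Rat plasma incubated in duplicate at 37 °C with 10 µM test compound (1% methanol), plus either 1 mM DTNB (11) or 0.5 mM EDTA (12). Duplicate controls used methanol in place of the inhibitor. Samples taken from 0 to 360 min and quenched with 9 volumes of cold methanol containing internal standard. Remaining compound measured by LC-MS/MS relative to T0.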

Plasma [2] = assay: Half life in rat plasma at 10 uM up to 360 mins in presence of 4-cyclohexylbutanehydroxamic acid by LC-MS/MS analysis; conditions: 6 h
Plasma [3] = assay: Half life in rat plasma at 10 uM up to 360 mins in presence of 3-cyclohexylpropanehydroxamic acid by LC-MS/MS analysis; conditions: 6 h
[4] = Half life in rat plasma at 10 uM up to 360 mins in presence of N-hydroxy-N'-phenylsuccinamide by LC-MS/MS analysis; conditions: with N-hydroxy-N'-phenylsuccinamide (concentration not stated)

- Stability (Plasma [1]): Unstable
- t1/2 (Plasma [2]): 30.9 h
- t1/2 (Plasma [3]): 22.6 h
- half-life at 10 µM [4]: 20 h
Structure (SMILES): O=C(CCCc1ccccc1)NO [PHENYLBUTYRYLHYDROXAMIC ACID]
